From ChEMBL document CHEMBL1124846, “Synthesis, antiproliferative, and antiviral activity of certain 4-substituted and 4,5-disubstituted 7-[(1,3-dihydroxy-2-propoxy)methyl]pyrrolo[2,3-d]pyrimidines” (J Med Chem, 1990)

Key:
Mus musculus [1] = assay: Compound was evaluated for 15 mice treated ip twice daily for 5 days at a dose of 1.9 mg/kg at 6 hr followed (MCMV) virus inoculation; format: functional; conditions: route intraperitoneal
Procedure, shortened: (§1)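 Three-week-old female Swiss Webster mice inoculated ip with 2×10^5 PFU MCMV Smith strain. Groups of 15 dosed ip twice daily for 5 days, starting 6, 24 or 48 h post-inoculation. Held 21 days with daily mortality checks. Final mortality and mean day of death (dying animals) computed. Mortality versus placebo by Fisher Exact Test, MDD by Mann–Whitney U-rank test.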

Mus musculus [2] = assay: Compound was evaluated for percent mortality of mice inoculated with murine cytomegalovirus at a concentration of 50 mg/kg at 6 h; format: ADME, organism-based; set-up: dose 50 mg/kg; conditions: in vivo
Procedure, shortened: (§2)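 Three-week-old female Swiss Webster mice infected ip with 2×10^5 PFU MCMV Smith strain; groups of 15 given drug ip twice daily for 5 days, starting 6, 24 or 48 h after inoculation. Toxicity controls received drug without virus. Mortality followed daily for 21 days; final mortality compared with placebo by Fisher Exact Test.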

Mus musculus [3] = assay: Compound was evaluated for mean day of death at 5.6 mg/kg at 24 h; format: functional; procedure, shortened: as §1
Mus musculus [4] = assay: Compound was evaluated for percent mortality of mice inoculated with murine cytomegalovirus at a concentration of 1.9 mg/kg at 48 h; format: organism-based; set-up: dose 1.9 mg/kg; conditions: in vivo; procedure, shortened: as §1
[5] = Compound was evaluated for cytotoxic activity against HFF cells; format: functional, cell-based; conditions: Homo sapiens
Procedure, shortened: (§3)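 Visual cytotoxicity in uninfected areas of plaque-reduction cultures. HFF cells grown in MEM(E) + 10% FBS for HCMV (Towne) assays; BSC-1 cells for HSV-1 (S-148) assays. Drug in overlay medium. Cytopathology scored 0 to 4+ at 35- and 60-fold magnification on the staining day.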

Mus musculus [6] = assay: Compound was evaluated for mean day of death at 50 mg/kg at 6 h; format: functional; procedure, shortened: as §1
Mus musculus [7] = assay: Compound was evaluated for 15 mice treated ip twice daily for 5 days at a dose of 50 mg/kg at 48 hr followed (MCMV) virus inoculation; format: functional; conditions: route intraperitoneal; procedure, shortened: as §1
Human alphaherpesvirus 1 [8] = assay: Inhibition of herpes simplex virus (HSV-1) in yield reduction assay; format: functional, organism-based
L1210 = assay: In vitro inhibition of L1210 cell growth to half of the control rate; format: functional, cell-based; conditions: Mus musculus
Procedure, shortened: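 Murine L1210 leukemia cells in static suspension culture in Fischer's medium with compound for 4 days. Growth rate is the ratio of control to treated population doubling time; where the rate changed, the final rate was used. IC50 is the concentration giving 50% of control growth rate; single-concentration value at 100 μM.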

Mus musculus [9] = assay: Compound was evaluated for mean day of death at 1.9 mg/kg at 48 h; format: functional; procedure, shortened: as §1
Human alphaherpesvirus 1 [10] = assay: Inhibition of herpes simplex virus (HSV-1) in plaque reduction assay; format: functional, organism-based
Procedure, shortened: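 HSV-1 S-148 strain plaque reduction in BSC-1 monkey kidney monolayers, with about 100 PFU inoculum and compound dissolved in the overlay medium. IC50 came from linear regression of percent inhibition against log concentration, with a positive control in each set.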

Mus musculus [11] = assay: Compound was evaluated for 15 mice treated ip twice daily for 5 days at a dose of 50 mg/kg followed (MCMV) virus inoculation; format: functional; conditions: route intraperitoneal
Mus musculus [12] = assay: Compound was evaluated for 15 mice treated ip twice daily for 5 days at a dose of 16.7 mg/kg followed (MCMV) virus inoculation; format: functional; conditions: route intraperitoneal
[13] = Compound was evaluated for percent mortality of mice inoculated with murine cytomegalovirus at a concentration of 1.9 mg/kg; drug toxicity control; format: organism-based; set-up: dose 1.9 mg/kg; conditions: mouse, in vivo
Procedure, shortened: (§4)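 Drug toxicity control: uninfected three-week-old female Swiss Webster mice, groups of 15, dosed ip twice daily for 5 days. Held 21 days with daily mortality checks. Final mortality and mean day of death for animals that died were calculated.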

Mus musculus [14] = assay: Compound was evaluated for 15 mice treated ip twice daily for 5 days at a dose of 5.6 mg/kg at 6 hr followed (MCMV) virus inoculation; format: functional; conditions: route intraperitoneal; procedure, shortened: as §1
Human betaherpesvirus 5 = assay: Inhibition of human cytomegalovirus (HCMV) in plaque reduction assay; format: functional, organism-based
Procedure, shortened: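 HCMV Towne strain (plaque-purified P0) plaque reduction in HFF monolayers in MEM(E) with 10% FBS. Inoculum held about 50 PFU, with compound dissolved in the overlay medium. IC50 came from linear regression of percent inhibition against log concentration, with ganciclovir or acyclovir positive controls in every set; two to five experiments.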

[15] = Cytotoxicity of HCMV in human foreskin fibroblasts cells; format: functional, cell-based; conditions: Fibroblast
Procedure, shortened: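 Visual cytotoxicity was scored in uninfected cells of the same host monolayers used for the plaque assays, on a 0 to 4+ scale at 35- and 60-fold magnification, at the time plaques were counted.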

Mus musculus [16] = assay: Compound was evaluated for mean day of death at 16.7 mg/kg at 6 h; format: functional; procedure, shortened: as §1
[17] = Cytotoxicity of AD169 strain of HCMV in human foreskin fibroblasts cells; format: functional, cell-based; conditions: Fibroblast
Mus musculus [18] = assay: Compound was evaluated for 15 mice treated ip twice daily for 5 days at a dose of 50 mg/kg at 24 h followed (MCMV) virus inoculation; format: functional; conditions: route intraperitoneal; procedure, shortened: as §1
Mus musculus [19] = assay: Compound was evaluated for 15 mice treated ip twice daily for 5 days at a dose of 5.6 mg/kg at 48 hr followed (MCMV) virus inoculation; format: functional; conditions: route intraperitoneal; procedure, shortened: as §1
Mus musculus [20] = assay: Compound was evaluated for percent mortality of mice inoculated with murine cytomegalovirus at a concentration of 1.9 mg/kg at 24 h; format: organism-based; set-up: dose 1.9 mg/kg; conditions: in vivo; procedure, shortened: as §1
Mus musculus [21] = assay: Compound was evaluated for mean day of death at 5.6 mg/kg at 6 h; format: functional; procedure, shortened: as §1
Mus musculus [22] = assay: Compound was evaluated for mean day of death at 50 mg/kg at 48 h; format: functional; procedure, shortened: as §1
Mus musculus [23] = assay: Compound was evaluated for mean day of death at 16.7 mg/kg; drug toxicity control; format: functional; procedure, shortened: as §4
Homo sapiens = organism: Homo sapiens; assay: Inhibition of AD169 strain human cytomegalo virus (HCMV) in human foreskin fibroblasts cell lines was determined by plaque assay; format: functional, organism-based; conditions: Fibroblast
Procedure, shortened: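 Plaque reduction used MCMV Smith in primary mouse embryo fibroblasts, HCMV AD169 in low-passage HFF, and HSV-1 E-377 and HSV-2 MS in MEF, rabbit kidney or HFF. IC50 was determined against untreated controls; two or more experiments.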

Mus musculus [24] = assay: Compound was evaluated for percent mortality of mice inoculated with murine cytomegalovirus at a concentration of 5.6 mg/kg at 48 h; format: ADME, organism-based; set-up: dose 5.6 mg/kg; conditions: in vivo; procedure, shortened: as §2
Mus musculus [25] = assay: Compound was evaluated for percent mortality of mice inoculated with murine cytomegalovirus at a concentration of 16.7 mg/kg at 48 h; format: organism-based; set-up: dose 16.7 mg/kg; conditions: in vivo; procedure, shortened: as §1
Mus musculus [26] = assay: Compound was evaluated for mean day of death at 16.7 mg/kg at 48 h; format: functional; procedure, shortened: as §1
[27] = Compound was evaluated for cytotoxic activity against BSC cells; format: functional, cell-based; conditions: Cercopithecidae; procedure, shortened: as §3
Mus musculus [28] = assay: Compound was evaluated for percent mortality of mice inoculated with murine cytomegalovirus at a concentration of 50 mg/kg; drug toxicity control; format: functional; procedure, shortened: as §2

Nc1ncnc2c1c(Br)cn2COC(CO)CO
Activity (Mus musculus [1]): 5
Mortality (Mus musculus [2]): 60%
MDD (Mus musculus [3]): 6.3
Mortality (Mus musculus [4]): 67%
IC50 [5]: > 100000 nM
MDD (Mus musculus [6]): 10.8
Activity (Mus musculus [7]): 13
IC90 (Human alphaherpesvirus 1 [8]): 17000 nM
IC50 (L1210): 710 nM
MDD (Mus musculus [9]): 4.8
IC50 (Human alphaherpesvirus 1 [10]): 2000 nM
Activity (Mus musculus [11]): 0
Activity (Mus musculus [12]): 1
Mortality [13]: 0%
Activity (Mus musculus [14]): 1
IC50 (Human betaherpesvirus 5): 1900 nM
IC50 (Human betaherpesvirus 5; Human betaherpesvirus 5): 1600 nM
IC50 [15]: > 100000 nM
MDD (Mus musculus [16]): 8.7
IC50 [17]: > 158000 nM
Activity (Mus musculus [18]): 14
Activity (Mus musculus [19]): 6
Mortality (Mus musculus [20]): 60%
MDD (Mus musculus [21]): 8
MDD (Mus musculus [22]): 7.5
MDD (Mus musculus [23]): 5
IC50 (Homo sapiens): 600 nM
Mortality (Mus musculus [24]): 40%
Mortality (Mus musculus [25]): 87%
MDD (Mus musculus [26]): 8.4
IC50 [27]: > 100000 nM
mortality at 50 mg/kg (Mus musculus [28]): 0%
